Assays:
Rattus norvegicus [1] = experiment: Antiinflammatory activity in Sprague-Dawley rat assessed as inhibition carrageenan-induced paw edema at 5 mg/kg, ip pretreated for 15 mins followed by carrageenan challenge measured at 4 hrs post carrageenan challenge; format: functional
Procedure, shortened: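 Male Sprague-Dawley rats got an IP pretreatment 15 min before a subplantar carrageenan injection. Paw volume was recorded at 1, 2, 4 and 6 h after carrageenan. Percent inhibition of paw edema was calculated against a vehicle-treated group.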

Rattus norvegicus [2] = experiment: Antiinflammatory activity in Sprague-Dawley rat assessed as inhibition carrageenan-induced paw edema at 5 mg/kg, ip pretreated for 15 mins followed by carrageenan challenge measured at 1 hr post carrageenan challenge; conditions: read-out: INH
Rattus norvegicus [3] = experiment: Antiinflammatory activity in Sprague-Dawley rat assessed as inhibition carrageenan-induced paw edema at 5 mg/kg, ip pretreated for 30 mins followed by carrageenan challenge measured up to 8 hrs post carrageenan challenge; format: functional
Rattus norvegicus [4] = experiment: Antiinflammatory activity in Sprague-Dawley rat assessed as inhibition carrageenan-induced paw edema at 5 mg/kg, ip pretreated for 15 mins followed by carrageenan challenge measured at 6 hrs post carrageenan challenge; format: functional
Procedure, shortened: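 Male Sprague-Dawley rats received peptide IP (30, 10 or 3 mg/kg), or indomethacin IP at 5 mg/kg, 15 min before subplantar carrageenan. Paw volume was followed over time against a vehicle group.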

Rattus norvegicus [5] = experiment: Antiinflammatory activity in Sprague-Dawley rat assessed as inhibition carrageenan-induced paw edema at 5 mg/kg, ip pretreated for 15 mins followed by carrageenan challenge measured at 2 hrs post carrageenan challenge; conditions: read-out: INH
Coagulation factor XI = Coagulation factor XI (Homo sapiens, UniProt P03951); experiment: Inhibition of factor 11a (unknown origin)
Plasma = experiment: Anti-coagulating activity in human plasma assessed as increase in coagulation time at 14 uM by aPTT assay relative to control; format: functional

Sequence of Coagulation factor XI (P03951 19-387 limits assumed): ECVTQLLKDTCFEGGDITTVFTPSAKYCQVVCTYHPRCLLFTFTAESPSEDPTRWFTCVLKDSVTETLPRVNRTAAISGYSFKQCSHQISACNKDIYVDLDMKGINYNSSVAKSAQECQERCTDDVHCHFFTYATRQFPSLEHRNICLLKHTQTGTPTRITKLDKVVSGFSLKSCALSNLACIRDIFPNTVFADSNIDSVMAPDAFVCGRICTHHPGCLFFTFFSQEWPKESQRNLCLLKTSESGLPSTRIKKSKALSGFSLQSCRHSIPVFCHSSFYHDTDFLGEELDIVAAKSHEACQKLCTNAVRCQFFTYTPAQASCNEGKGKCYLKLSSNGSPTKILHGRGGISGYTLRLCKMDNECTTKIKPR
Sequence of Coagulation factor XI (P03951 388-625 limits assumed): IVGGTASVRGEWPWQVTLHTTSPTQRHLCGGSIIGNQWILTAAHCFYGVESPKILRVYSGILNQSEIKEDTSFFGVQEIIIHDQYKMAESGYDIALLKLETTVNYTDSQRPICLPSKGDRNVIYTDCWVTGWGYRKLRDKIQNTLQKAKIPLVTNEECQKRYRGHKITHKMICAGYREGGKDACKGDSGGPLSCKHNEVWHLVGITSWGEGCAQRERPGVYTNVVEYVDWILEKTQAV

Row | SMILES | inhibition in vivo at 5 mg/kg (Rattus norvegicus [1]) | inhibition in vivo at 5 mg/kg (Rattus norvegicus [2]) | inhibition in vivo at 5 mg/kg (Rattus norvegicus [3]) | inhibition in vivo at 5 mg/kg (Rattus norvegicus [4]) | inhibition in vivo at 5 mg/kg (Rattus norvegicus [5]) | Ki (Coagulation factor XI) | fold change (FC) (Plasma)
1 | COc1ccc2c(c1)c(CC(=O)O)c(C)n2C(=O)c1ccc(Cl)cc1 [INDOMETHACIN] | 54% | 79% | 47.2% | 48% | 56% | – | –
2 | Cc1cc(Oc2nc(Oc3cccc(C(=N)N)c3)c(F)c(NC(C)CCc3ccccc3)c2F)c(C(=O)O)cc1N(C)C (configuration not stated) | – | – | – | – | – | 1000 nM | 2

From ChEMBL document CHEMBL4033799, “Stable and Long-Lasting, Novel Bicyclic Peptide Plasma Kallikrein Inhibitors for the Treatment of Diabetic Macular Edema” (J Med Chem, 2018)
